Assay results published in ChEMBL document CHEMBL1212869, “Anti-HIV and antiplasmodial activity of original flavonoid derivatives” (Bioorg Med Chem, 2010).

What was measured:
[1] = tested on: Human immunodeficiency virus 2; experiment: Antiviral activity against HIV2 ROD infected in human MT4 cells assessed as inhibition of virus-induced cytopathic effect after 4 days by MTT assay; format: functional, organism-based; settings: Human immunodeficiency virus 2, ISOLATE ROD, MT4, 96 h
[2] = Cytotoxicity against human MT4 cells after 4 days by MTT assay; format: cell-based
Procedure, shortened: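 Uninfected MT-4 cells were run in parallel with the antiviral test under the same conditions: 10⁵ cells/mL, serial compound dilutions from DMSO stocks, 4 days at 37 °C. Viability was read by MTT. CC50 is the concentration that lowers viability of uninfected cells by 50%.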

[3] = Selectivity index, ratio of CC50 for human MT4 cells to IC50 for HIV1 3B; format: functional
Procedure, shortened: (§1)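 Selectivity index was calculated as the MT-4 CC50 from uninfected cells divided by the IC50 against HIV-1 IIIB or HIV-2 ROD. Both values came from the 4-day MTT cytopathic-effect assays.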

[4] = Selectivity index, ratio of CC50 for human MT4 cells to IC50 for HIV2 ROD; format: functional; procedure, shortened: as §1
[5] = tested on: Human immunodeficiency virus 1; experiment: Antiviral activity against HIV1 3B infected in human MT4 cells assessed as inhibition of virus-induced cytopathic effect after 4 days by MTT assay; format: functional, organism-based; settings: Human immunodeficiency virus 1, 3B, MT4, 96 h
THP-1 = experiment: Cytotoxicity against human THP1 cells using propidium iodide staining after 72 hrs by flow cytometry; format: cell-based; settings: THP-1, 72 h
Plasmodium falciparum = experiment: Antiplasmodial activity against chloroquine-resistant Plasmodium falciparum W2 infected in human A+ erythrocytes assessed as inhibition of parasite proliferation after 48 hrs; format: functional, organism-based; settings: W2, 48 h
Procedure, shortened: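 W2 parasites were cultured in RPMI 1640 with 25 mM HEPES, 25 mM NaHCO3 and 10% A+ human serum at 2.5% hematocrit, at 37 °C under 10% O2/6% CO2/84% N2. After 48 h exposure without medium change, cells were stained with hydroethidine (0.05 mg/mL in PBS, 20 min, dark, 37 °C). Parasitaemia was read by flow cytometry. IC50 came from three independent experiments.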

[6] = Selectivity index, ratio of IC50 for human THP1 cells to IC50 for chloroquine-resistant Plasmodium falciparum W2; format: toxicity, cell-based, THP-1; settings: read-out: Selectivity Index

SMILES	IC50 [1] [µM]	CC50 at 96 h [2] [µM]	Selectivity Index [3]	Selectivity Index [4]	IC50 [5] [µM]	IC50 (THP-1) [µM]	IC50 (Plasmodium falciparum) [µM]	selectivity ratio [6]
COc1c(-c2cccc(C(F)(F)F)c2)oc2ccc(N)cc2c1=O	57.6	73.1	1.5	1.3	50.4	33	> 33	
COc1c(-c2cccc(F)c2)oc2ccc(N)cc2c1=O	60.7	112		1.9	112	34	> 34	
Cc1ccnc2c1NC(=O)c1cccnc1N2C1CC1 [NEVIRAPINE]	15			46	0.03			
COc1ccccc1-c1cc(=O)c2cc(N)ccc2o1	198	198	2.3		88	74	50	1.5
O=c1[nH]cnc2c1ncn2[C@H]1CC[C@@H](CO)O1 [DIDANOSINE]		> 529	>98	>195				
COc1c(-c2cccc(C(F)(F)F)c2)oc2ccc(NC(C)=O)cc2c1=O	201	201			201	52	19	2.7
COc1c(-c2ccccc2F)oc2ccc(NC(C)=O)cc2c1=O	180	180			180	> 125	15	> 8.3
COc1ccccc1-c1oc2ccc(NC(C)=O)cc2c(=O)c1O	385	385			385	> 125	50	> 2.5
CC(=O)Nc1ccc2oc(-c3ccccc3F)cc(=O)c2c1	205	205			205	> 125	40	> 3.1
COc1ccc(-c2oc3ccc(N)cc3c(=O)c2OC)cc1	58.2	200		3.4	200	21	> 21	
COc1ccccc1-c1oc2ccc(NC(C)=O)cc2c(=O)c1OC	154	154			154	108	16	6.7
COc1ccccc1/C=C/C(=O)c1cc(NC(C)=O)ccc1O	37.8	37.8			37.8	> 125	13.4	> 9.3
COc1c(-c2ccccc2)oc2ccc(N)cc2c1=O	126	126			126	74	20	3.7
Cc1cn([C@H]2C[C@H](N=[N+]=[N-])[C@@H](CO)O2)c(=O)[nH]c1=O [ZIDOVUDINE]		93.5	>17990		0.005			
COc1ccc(/C=C/C(=O)c2cc(NC(C)=O)ccc2O)cc1	38.7	38.7			38.7	59.2	6.7	8.8
COc1cccc(-c2cc(=O)c3cc(N)ccc3o2)c1	247	247			247	> 125	31	> 4
COc1cccc(-c2oc3ccc(N)cc3c(=O)c2OC)c1	251	251			251	37	13	2.8
COc1c(-c2ccc(F)cc2)oc2ccc(NC(C)=O)cc2c1=O	317	317			317	> 125	23	> 5.4
COc1cccc(/C=C/C(=O)c2cc(NC(C)=O)ccc2O)c1	40	40			40	93.7	13.2	7.1
COc1c(-c2ccc(C(F)(F)F)cc2)oc2ccc(N)cc2c1=O	47.7	290		6.1	290		26	
COc1c(-c2ccccc2F)oc2ccc(N)cc2c1=O	234	234	5.2		44.7	> 125	23	> 5.4
CC(=O)Nc1ccc(O)c(C(=O)/C=C/c2ccc(C(F)(F)F)cc2)c1	21.1	21.1			21.1	15.5	11.6	1.3
COc1c(-c2ccccc2)oc2ccc(NC(C)=O)cc2c1=O	200	200			200	> 125	18	> 6.9
COc1ccc(-c2oc3ccc(NC(C)=O)cc3c(=O)c2OC)cc1	369	369			369	> 50	21	> 2.4
CC(=O)Nc1ccc2oc(-c3cccc(F)c3)cc(=O)c2c1	240	240			240	> 125	50	> 2.5
COc1c(-c2cccc(F)c2)oc2ccc(NC(C)=O)cc2c1=O	210	210			210	> 125	49	> 2.6
CC(=O)Nc1ccc(O)c(C(=O)/C=C/c2cccc(F)c2)c1	30.1	30.1			30.1	78.6	15.7	5
COc1c(-c2ccc(F)cc2)oc2ccc(N)cc2c1=O	141	141			141	36	33	1.1
Nc1ccc2oc(-c3cccc(F)c3)cc(=O)c2c1	58.4	269	4.4	4.6	61.1	> 125	> 50	
